Assay results as given in paper PMC12749109 (Nature Communications, 2025).
Entries after “also recorded” stand apart in the source; their conditions may differ.

Key:
hGALR2 = assay: G protein pathway activation, HEK293 luciferase; type: cell-based; settings: human GALR2, vs cGAL53
Outline: (§1)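 HEK293 cells were transfected (Lipofectamine) with empty pcDNA3.1 or GALR plasmid (2 μg) plus CRE, NFAT-RE or SRE luciferase reporter. After 36 h, medium was replaced with serum-free medium containing test peptide, diluted in DMEM from a 1 mM water stock, for 12 h. Luciferase was read 48 h post-transfection. Technical triplicate; mean ± SD; 37 °C, 5% CO2.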

[1] = system: DSS-induced intestinal inflammation; type: in vivo, chicken
Outline: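 Forty 21-day-old male yellow-feathered broilers were split into control, DSS and two peptide groups under 24 h light, with free food and water. DSS groups were gavaged with […] of 4% DSS daily from day 21 to 29. Treated birds got 100 μL of 50 μM peptide i.p. daily. TNF-α, IL-1β and IL-6 were measured by ELISA in jejunum/ileum homogenates (1:9 w/v ice-cold PBS, pH 7.4; 5000 × g, 10 min, 4 °C).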

mGALR2 = assay: G protein pathway activation, HEK293 luciferase; type: cell-based; settings: mouse GALR2, vs cGAL53
Outline: as §1

[2] = Tolerability of peptide alone in healthy male mice, overall; type: in vivo, mouse; settings: daily i.p. for six consecutive days
Outline: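 Healthy male mice received daily i.p. test peptide for six consecutive days alongside a saline-injected control group. Body weight, water intake, food intake and colon length were recorded.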

GALR3 [3] = assay: SRE-luc luciferase; type: cell-based; settings: HEK293, GALR3, luciferase, 12 h
Outline: as §1

GALR2 [4] = assay: G protein versus β-arrestin2 signaling bias at GALR2; type: cell-based
DSS-induced colitis = DSS-induced colitis in wild-type mice, overall therapeutic efficacy; type: in vivo, mouse; settings: chicken and mouse colitis models, overall statement
GALR3 [5] = assay: CRE-luc luciferase; type: cell-based; settings: HEK293, GALR3, luciferase, 12 h
Outline: as §1

GALR1 [6] = assay: NFAT-luc luciferase; type: cell-based; settings: HEK293, GALR1, luciferase, 12 h
Outline: as §1

ARRB2 = assay: 2% DSS colitis in Arrb2 cKO mice, overall; type: in vivo, mouse; settings: Arrb2 cKO (gut epithelial) mice, vs AAV control mice
Outline: (§2)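 Male Arrb2fl/fl or Gnaqfl/fl mice (7–8 weeks) were fasted overnight, anaesthetised, and given 100 μL AAV8-Vil-cre or AAV8-Vil-null (1E+11 vg/mL) by catheter 4 cm into the colon. One week later they received 2% DSS in drinking water for 7 days. Read-outs were body weight, DAI, colon length, H&E, serum IL-6/IL-1β ELISA, and colonic Il6/Tnf/Il1b/Tgfb1/Tjp1/Ocln mRNA.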

GALR1 [7] = assay: CRE-luc luciferase; type: cell-based; settings: HEK293, GALR1, luciferase, 12 h
Outline: as §1

GALR2 [8] = assay: SRE-luc luciferase; type: cell-based; settings: HEK293, GALR2, luciferase, 12 h
Outline: as §1

mGALR2 mutants = assay: Tango β-arrestin2 recruitment, binding-site mutants; type: cell-based, mouse
Gnaq = assay: 2% DSS colitis in Gnaq cKO mice, overall; type: in vivo, mouse; settings: Gnaq cKO (gut epithelial) mice, vs AAV control mice
Outline: as §2

colon transcriptome = assay: RNA-seq of colon tissue, DSS-induced colitis mice; type: in vivo; settings: mouse colon
Outline: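 Total RNA was extracted from mouse colon with Trizol, sequenced on BGIseq500 and mapped to the mouse genome. Data were analysed in R and reported as mean ± SEM.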

GALR2 [9] = assay: CRE-luc luciferase; type: cell-based; settings: HEK293, GALR2, luciferase, 12 h
Outline: as §1

GALR1 [10] = assay: SRE-luc luciferase; type: cell-based; settings: HEK293, GALR1, luciferase, 12 h
Outline: as §1

GALR2 [11] = assay: NFAT-luc luciferase; type: cell-based; settings: HEK293, GALR2, luciferase, 12 h
Outline: as §1

Caco2 cells = assay: RT-qPCR cytokine expression, Caco2 cell inflammation model; type: cell-based, human; settings: IL-1β + TNF-α
GALR3 [12] = assay: NFAT-luc luciferase; type: cell-based; settings: HEK293, GALR3, luciferase, 12 h
Outline: as §1

GALR2 [13] = settings: cited from earlier work
TNBS-induced colitis = settings: rat acute TNBS colitis; cited from earlier work
GALR3 [14] = settings: cited from earlier work
GALR1 [15] = settings: cited from earlier work

Substance: GWTLNSAGYLLGPHAVDNHRSFNDKHGFT-NH2 [cGAL29]
- activation of G protein pathways (hGALR2): more strongly than cGAL53
- IBD-related symptoms in DSS-treated chickens ([1]; chicken, 4% DSS oral gavage, daily i.p. peptide): ameliorated IBD-related symptoms in chickens, manifested as reductions of body weight loss, intestinal bleeding points and tissue damage
- expression of colonic inflammatory factors induced by DSS ([1]; chickens): reduced the expression of colonic inflammatory factors
- activation of G protein pathways (mGALR2): more strongly than cGAL53
- body weight, water and food intake, colon length (tolerability) [2]: neither peptide affected body weight, water, and food intake, nor colon length, indicating good tolerability
- Gi (SRE-luc) activation (GALR3 [3]): can activate
- bias at GALR2 (GALR2 [4]): G protein-
- G protein activation / ARRB2 recruitment via GALR2 (GALR2 [4]; GALR2, overall statement): stronger activation of G protein signaling pathways via GALR2
- alleviation of colitis / intestinal inflammation, overall (DSS-induced colitis): alleviated intestinal inflammation symptoms in mouse colitis induced by DSS and TNBS
- Gs (CRE-luc) activation (GALR3 [5]): can activate
- Gq (NFAT-luc) activation (GALR1 [6]): not GALR1
- therapeutic effects (weight loss, colon shortening, intestinal damage, inflammation) (ARRB2): significantly diminished; also recorded: negated the therapeutic effects
- Gs (CRE-luc) activation (GALR1 [7]): not GALR1
- Gi (SRE-luc) activation (GALR2 [8]): can activate
- β-arrestin2 recruitment after mutation of predicted unique binding sites (mGALR2 mutants): affected
- ability to alleviate weight loss, colon shortening, intestinal damage, inflammation (Gnaq): significantly reduced
- DSS-changed pathways (KEGG) (colon transcriptome): significantly modulated
- expression levels of immune-related genes (colon transcriptome): significantly reduced
- Gs (CRE-luc) activation (GALR2 [9]): more robust activation; also recorded: can activate
- Gi (SRE-luc) activation (GALR1 [10]): not GALR1
- Gq (NFAT-luc) activation (GALR2 [11]): more robust activation; also recorded: can activate
- concentration giving (similar) anti-inflammatory effect (Caco2 cells): 10 µM
- expression of Il6, Il23 and Tgfb1 induced by IL-1β and TNF-α (Caco2 cells; RT-qPCR): reduced
- Gq (NFAT-luc) activation (GALR3 [12]): can activate

Substance: galanin: biologically active neuropeptide of 29/30 amino acids, cited literature
- affinity (GALR2 [13]): high affinity
- severity of colonic damage and inflammatory responses (TNBS-induced colitis): decreases inflammatory responses; also recorded: reduce the severity of colonic damage and inflammatory responses
- affinity (GALR3 [14]): lower affinity
- affinity (GALR1 [15]): high affinity
